According to ChEMBL document CHEMBL4613310, “Glycans Meet Sphingolipids: Structure-Based Design of Glycan Containing Analogues of a Sphingosine Kinase Inhibitor” (2020):
Active and inactive are the calls of the source. No cut-off for these calls is given here.

Tests used:
[1] = test system: C2C12; experiment: Inhibition of TGFbeta1-induced fibrosis in mouse C2C12 cells preincubated for 2 hrs followed by TGFbeta1 addition and measured after 48 hrs by Western blot analysis relative to control
[2] = test system: C2C12; experiment: Inhibition of TGFbeta1-induced fibrosis in mouse C2C12 cells assessed as reduction in alphaSMA protein expression level at 10 uM preincubated for 120 mins followed by TGFbeta1 addition and measured after 48 hrs by DAPI and rhodamine phalloidin staining based laser scanning confocal microscopic method relative to control; format: functional
Method in brief: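 C2C12 cells were serum-starved for 24 h, preincubated 2 h with 10 μM inhibitor, then treated with 5.0 ng/mL TGFβ1 for 48 h. Confocal immunofluorescence used an anti-αSMA primary antibody with a fluorescein-conjugated anti-mouse secondary antibody. αSMA localization was assessed relative to F-actin microfilaments.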

[3] = test system: C2C12; experiment: Inhibition of TGFbeta1-induced fibrosis in mouse C2C12 cells assessed as reduction in SMalpha22 protein expression level at 10 uM preincubated for 30 mins followed by TGFbeta1 addition and measured after 48 hrs by Western blot analysis; format: functional, cell-based
Method in brief: (§1)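 C2C12 myoblasts were seeded to 80% confluence. Cells received 10 μM inhibitor and 5.0 ng/mL TGFβ1, with inhibitor exposure of 30 min or 2 h. α-SMA and SMα22 were detected by Western blot with specific antibodies. Bands were quantified by densitometry and normalized to β-actin. Results are fold change over untreated control, mean ± SD of three independent experiments. Two-way ANOVA with Bonferroni post hoc test.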

[4] = test system: C2C12; experiment: Inhibition of TGFbeta1-induced fibrosis in mouse C2C12 cells assessed as reduction in alphaSMA protein expression level at 10 uM preincubated for 30 mins followed by TGFbeta1 addition and measured after 48 hrs by Western blot analysis; format: functional, cell-based
Method in brief: as §1

[5] = test system: C2C12; experiment: Inhibition of TGFbeta1-induced fibrosis in mouse C2C12 cells assessed as reduction in SMalpha22 protein expression level at 10 uM preincubated for 2 hrs followed by TGFbeta1 addition and measured after 48 hrs by Western blot analysis; format: functional, cell-based
Method in brief: as §1

[6] = test system: C2C12; experiment: Inhibition of TGFbeta1-induced fibrosis in mouse C2C12 cells assessed as reduction in alphaSMA protein expression level at 10 uM preincubated for 30 mins followed by TGFbeta1 addition and measured after 48 hrs by Western blot analysis relative to control; format: functional
Method in brief: as §1

[7] = test system: C2C12; experiment: Inhibition of TGFbeta1-induced fibrosis in mouse C2C12 cells assessed as reduction in caveolin3 protein expression level preincubated for 2 hrs followed by TGFbeta1 addition and measured after 48 hrs by Western blot analysis relative to control; format: functional

Compound: Cc1cc(CS(=O)(=O)c2ccccc2)cc(OCc2ccc(CO[C@@H]3O[C@H](CO)[C@@H](O)[C@H](O)[C@H]3O)cc2)c1
- inhibition (INH) [1]: 100%
- inhibition at 10 µM [2]: 100%
- inhibition [3]: Active
- inhibition [4]: Active

Compound: Cc1cc(CS(=O)(=O)c2ccccc2)cc(OCc2ccc(CN3CCC[C@@H]3CO)cc2)c1
- inhibition at 10 µM [2]: 100%
- inhibition [3]: Active
- inhibition [4]: Active

Compound: CC(=O)N[C@H]1[C@H](OCc2ccc(COc3cc(C)cc(CS(=O)(=O)c4ccccc4)c3)cc2)O[C@H](CO)[C@@H](O)[C@@H]1O
- inhibition [4]: Active

Compound: Cc1cc(CS(=O)(=O)c2ccccc2)cc(OCc2ccc(CO[C@@H]3O[C@H](CO)[C@H](O)[C@H](O)[C@H]3O)cc2)c1
- inhibition [3]: inactive
- inhibition [4]: inactive

Compound: CC(=O)OC[C@H]1O[C@@H](OCc2ccc(COc3cc(C)cc(CS(=O)(=O)c4ccccc4)c3)cc2)[C@H](OC(C)=O)[C@@H](OC(C)=O)[C@@H]1OC(C)=O
- inhibition at 10 µM [2]: 100%
- inhibition [3]: Active
- inhibition [5]: Active
- inhibition at 10 µM [6]: 100%
- inhibition (INH) [7]: 100%
- inhibition [4]: Active
